Assay results collected from several papers.
Each line is one published result; the experiments were not run side by side.

| Structure (SMILES) | sample | concentration | time | pH | Papp [×10⁻⁶ cm/s] |
| --- | --- | --- | --- | --- | --- |
| c1cncc(-c2cccc(Nc3nccc(NC4CCC4)n3)c2)c1 | PAMPA | 50 nM | 30 min |  | 2050 |
| c1ccc(-c2nc(N3CCC(c4ccccn4)C3)c3ccccc3n2)nc1 (centres unmarked) | PAMPA | 10 µM | 3 h | pH 7.4 | 22.6 |
| CC(C)Nc1ccnc(Nc2cccc(C(C)(C)C)c2)n1 | PAMPA | 50 nM | 30 min |  | 1600 |
| O=c1[nH]c2sc(-c3ccc(F)cc3)cc2c(=O)n1O | PAMPA | 10 µM | 5 h |  | 0.6 |
| CC(C)NCC(O)COc1cccc2ccccc12 (centres unmarked) | PAMPA-BBB | 50 µM | 16 h | pH 7.4 | 22.4 |
| N#Cc1ccc(/C=C/CN(CC[C@H](N)C(=O)O)C[C@H]2O[C@@H](n3cnc4c(N)ncnc43)[C@H](O)[C@@H]2O)cc1 | PAMPA | 200 µM | 5 h |  | 0.01 |
| O=c1[nH]c2scc(-c3ccccc3)c2c(=O)n1O | PAMPA | 10 µM | 5 h |  | 0.4 |
| N=c1c2c(-c3ccccc3)c(-c3ccccc3)n(Cc3ccc(OC(F)(F)F)cc3)c2ncn1[C@H]1CC[C@H](O)CC1 | PAMPA | 50 µM | 30 min |  | 1250 |
| Cn1nccc1-c1nc(N2CCC(c3ccccn3)C2)c2ccccc2n1 (centres unmarked) | PAMPA | 10 µM | 3 h | pH 7.4 | 49.3 |
| Cc1c(C)n(Cc2ccccc2)c2ncn(C3CCOCC3)c(=N)c12 | PAMPA | 50 µM | 30 min |  | 1680 |
| c1cncc(-c2cccc(Nc3nccc(NC4CCNCC4)n3)c2)c1 | PAMPA | 50 nM | 30 min |  | 8.2 |
| N=c1c2c(-c3ccccc3)cn(Cc3ccccc3)c2ncn1CCO | PAMPA | 50 µM | 30 min |  | 1270 |
| Cc1cc(N)nc(C#CCCN(C)C)c1 | PAMPA-BBB | 200 µM | 17 h |  | 4.7 |
| COc1ccc(CCn2cnc3c(c(-c4ccccc4)c(-c4ccccc4)n3Cc3ccccc3)c2=N)cc1OC | PAMPA | 50 µM | 30 min |  | 1200 |
| c1ccc(-c2nc(N3CCOCC3)c3ccccc3n2)nc1 | PAMPA | 10 µM | 3 h | pH 7.4 | 19.4 |
| O=c1[nH]c2cc(-c3ccc(F)cc3)sc2c(=O)n1O | PAMPA | 10 µM | 5 h |  | 0.6 |
| Oc1ccc(-c2nc(N3CCC(c4ccccn4)C3)c3ccccc3n2)cc1 (centres unmarked) | PAMPA | 10 µM | 3 h | pH 7.4 | 32.8 |
| CNc1ccnc(Nc2cccc(-c3cccnc3)c2)n1 | PAMPA | 50 nM | 30 min |  | 2250 |
| COc1ccc(Cn2c(-c3ccccc3)c(-c3ccccc3)c3c(=N)n(CC4CCOCC4)cnc32)cc1 | PAMPA | 50 µM | 30 min |  | 1270 |
| CCN1CCc2c(sc3[nH]c(=O)n(O)c(=O)c23)C1 | PAMPA | 10 µM | 5 h |  | 0.08 |
| CCn1ccc2nc(-c3ccccn3)nc(N3CCC(c4ccccn4)C3)c21 (centres unmarked) | PAMPA | 10 µM | 3 h | pH 7.4 | 21 |
| CC[C@H](C)[C@@H]1NC(=O)[C@@H](Cc2ccccc2)OC(=O)CNC(=O)[C@H]([C@@H](C)CC)NC(=O)[C@@H](Cc2ccccc2)OC(=O)CNC1=O | PAMPA |  |  |  | 47 |

| Structure (SMILES) | sample | concentration | time | pH | Papp [×10⁻⁶ cm/s] |
| --- | --- | --- | --- | --- | --- |
| COc1cc(CN2CCc3c(cc(Cn4ccnc4C)cc3-c3cn(C)nc3C(F)(F)F)C2=O)cc(OC)c1 | PAMPA | 100 µM | 5 h | pH 7.4 | 5.3 |
| c1ccc(-c2nc(NCc3nc4ccccc4o3)c3ccccc3n2)nc1 | PAMPA | 10 µM | 3 h | pH 7.4 | 27.8 |
| O=C(CCCN1CCC(O)(c2ccc(Cl)cc2)CC1)c1ccc(F)cc1 | PAMPA-BBB | 50 µM | 16 h | pH 7.4 | 21.4 |
| O=c1[nH]c2cc(-c3ccc(Cl)cc3)ccc2c(=O)n1O | PAMPA | 10 µM | 5 h |  | 1.7 |
| O=C(Nc1ccn(Cc2ccc(O)cc2C(F)(F)F)n1)c1c(F)cccc1F | PAMPA |  |  |  | 36 |
| c1ccc(-c2cccc(Nc3nccc(NC4CCCCC4)n3)c2)nc1 | PAMPA | 50 nM | 30 min |  | 1530 |
| Cc1sc2c(=O)n(O)c(=O)[nH]c2c1C | PAMPA | 10 µM | 5 h |  | 0.5 |
| C[C@H](Nc1ccnc(Nc2cccc(-c3cccnc3)c2)n1)C(=O)O | PAMPA | 50 nM | 30 min |  | 9.7 |
| CC(C)c1noc(C2CCN(c3ncnc(Nc4ccc(S(C)(=O)=O)cc4F)c3[N+](=O)[O-])CC2)n1 | PAMPA-BBB | 0.5 µM | 4 h | pH 7.4 | 3.02 |
| CC(=O)CC(c1ccccc1)c1c(O)c2ccccc2oc1=O (centres unmarked) | PAMPA | 10 µM | 24 h | pH 7.4 | 1.5 |
| Cc1noc(C)c1-c1ccc2nc(-c3cnn(CC(C)(C)O)c3)nc(N3CCOC[C@@H]3c3ccccc3)c2c1 | PAMPA |  |  |  | 1180 |
| O=C(CNc1cccc(OC(F)(F)F)c1)NC12CC3CC(CC(C3)C1)C2 | PAMPA |  | 16 h |  | 3.5 |
| O=C(O)c1ccc2c(c1)nc(Nc1cccc(Cl)c1)c1ccncc12 | PAMPA |  | 5 h | pH 7.4 | 0.728 |
| Cc1cccnc1CNc1nc(-c2ccccn2)nc2ccccc12 | PAMPA | 10 µM | 3 h | pH 7.4 | 27.1 |
| C[C@@H](NC(=O)[C@@H](CC(=O)N1CCC(N2CCCCC2)CC1)N1C(=O)[C@@H](N2C(=O)OC[C@@H]2c2ccccc2)[C@H]1/C=C/c1cccc(I)c1)c1ccccc1 | PAMPA-BBB | 25 µg/mL | 18 h | pH 7.4 | 2 to 4 |
| CC(C)Nc1ccnc(Nc2cccc(-n3ccnc3)c2)n1 | PAMPA | 50 nM | 30 min |  | 2070 |
| c1ccc(-c2nc(N3CCc4nc[nH]c4C3)c3ccccc3n2)nc1 | PAMPA | 10 µM | 3 h | pH 7.4 | 11.8 |
| CN1CC(=O)O[C@H](Cc2ccccc2)C(=O)NCC(=O)N(C)CC(=O)O[C@H](Cc2ccccc2)C(=O)NCC1=O | PAMPA |  |  |  | 15 |
| CC(C)Nc1ccnc(Nc2cccc(-c3nccs3)c2)n1 | PAMPA | 50 nM | 30 min |  | 1960 |
| Cc1csc2c(=O)n(O)c(=O)[nH]c12 | PAMPA | 10 µM | 5 h |  | 0.1 |
| N=c1c2c(-c3ccccc3)cn(Cc3ccccc3)c2ncn1C1CCOCC1 | PAMPA | 50 µM | 30 min |  | 1730 |
| COc1ccc(C(CO)Nc2ncnc3sc(-c4ccccc4)cc23)cc1 (centres unmarked) | PAMPA |  |  |  | 240 |
